Assay outcomes: PubChem BioAssay, several laboratories
In the library only some 6.7% were active in any assay of this set; here they are far more common.
CHOP inhibitor: inhibitors of CHOP induction in ER stress response; CHO-K1 CHOP-promoter luciferase, tunicamycin-induced, 15-18 h; hit rate 3.8% among 220,000; inhibition, % at 10 µM;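 active means compounds that reduced the stress-induced luciferase reporter signal by more than about 70% of percent inhibition, limit read from the data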;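 further: 0% = tunicamycin plus vehicle and 100% = wells without tunicamycin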
T cruzi inh: blocks replication of Trypanosoma cruzi. T. cruzi beta-gal in NIH3T3, luminescence, 90 h. hit rate 1.4% among 300,000. inhibition, % (concentration not given with the values);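 active means mean inhibition across valid replicates above about 55%, limit read from the data; inconclusive means mean below that limit but half or more replicates reach it; inactive means mean below it, under half of replicates reach it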;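 further: signal also drops with host cell toxicity which is not excluded here; 0% = plate median of DMSO wells and 100% = zero luminescence signal; higher percent means less beta-gal luminescence so fewer parasites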
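Assay system: NIH/3T3 fibroblasts plus reporter T. cruzi. Amount: NIH/3T3 cells, 5,000 per well. Buffer or medium: DMEM, 2% fetal bovine serum. Doses: compound pinned at 50 nL/well, DMSO. Schedule: ≥90 h infection period, 3 h prior cell attachment. Signal: luminescent β-galactosidase signal after 60 min lysis. Read-out: parasite load inhibition, %.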
PREPL inh: inhibitors of human prolyl oligopeptidase-like enzyme PREPL; Q4J6C6; recombinant PREPL, fluorescence polarization activity-based probe; inhibition, % at 5.96 µM; hit rate 0.68% among 320,000; AID 2751;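 further: 0% = enzyme with DMSO and 100% = wells lacking enzyme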
Target sequence (Q4J6C6 whole entry, looked up): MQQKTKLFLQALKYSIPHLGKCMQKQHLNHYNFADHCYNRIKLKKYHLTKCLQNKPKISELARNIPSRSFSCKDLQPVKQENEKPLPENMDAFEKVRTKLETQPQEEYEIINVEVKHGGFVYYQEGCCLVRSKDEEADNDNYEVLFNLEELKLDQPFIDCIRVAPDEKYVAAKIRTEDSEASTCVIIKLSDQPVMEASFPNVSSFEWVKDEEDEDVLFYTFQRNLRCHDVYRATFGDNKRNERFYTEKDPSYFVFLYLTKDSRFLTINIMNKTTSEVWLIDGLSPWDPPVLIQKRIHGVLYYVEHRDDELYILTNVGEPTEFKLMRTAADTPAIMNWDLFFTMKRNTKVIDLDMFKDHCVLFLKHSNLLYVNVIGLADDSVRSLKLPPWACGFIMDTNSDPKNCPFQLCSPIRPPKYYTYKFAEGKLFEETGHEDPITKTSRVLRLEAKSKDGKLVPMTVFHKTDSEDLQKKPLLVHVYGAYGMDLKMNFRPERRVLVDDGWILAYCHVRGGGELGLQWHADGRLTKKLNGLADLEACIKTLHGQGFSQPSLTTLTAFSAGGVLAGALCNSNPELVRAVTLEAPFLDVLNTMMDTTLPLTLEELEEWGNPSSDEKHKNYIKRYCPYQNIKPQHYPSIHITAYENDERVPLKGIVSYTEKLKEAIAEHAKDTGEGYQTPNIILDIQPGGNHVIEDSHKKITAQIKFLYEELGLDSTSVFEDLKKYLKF
Beta cell apopt: beta cell apoptosis inhibition | INS-1E cytokine-induced death, ATP luminescence, 48 h; percent of positive-control rescue, neutral wells zero | protection from apoptosis, % (no concentration beside the values) | hit rate 0.8% among 300,000 | AID 435005;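 active means Every replicate reaches about 75%, or at least half do and their mean reaches it too, limit read from the data; inconclusive means At least half of replicates reach the limit but their mean does not; inactive means Under half of replicates reach the limit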;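 further: 0% = cytokine-treated negative control wells and 100% = positive control rescue; higher means more ATP so stronger rescue from cytokine killing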
CSC inhib: cancer stem cell inhibition. hit rate 1.1% among 300,000. cancer stem cell-like cells viability, luminescence. AID 2717. inhibition, % at 7.5 µM; in the data active means inhibition above about 75%; inconclusive means no clear call, values can overlap the other calls; tested in HMLE shEcad cells
GRIN3A LBD mod: NR3A (human) ligand-binding domain modulation | NR3A LBD differential scanning fluorimetry, Tm shift; 0% = protein alone, 100% = glycine-bound protein | Tm shift relative to glycine control, % at 25 µM | hit rate 2.5% among 340,000;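 active means melting temperature shift of at least 10% of the positive control shift, at one fixed dose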
PREPL confirm: confirmation of human PREPL enzyme inhibitors. recombinant PREPL, fluorescence polarization activity probe. inhibition, % at 5.96 µM. shares compounds with PREPL inh. hit rate 67% among 2,000. AID 2803;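 further: 0% = protein with DMSO and 100% = wells lacking protein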
* hit, by the source's call; ? = inconclusive; . = no result given; ! = not confirmed by another sample. Unless noted, no stated cut-off is given here; in the data, active means inhibition above about 43%; inactive means the rest.

SMILES | CHOP inhibitor | T cruzi inh | PREPL inh | Beta cell apopt | CSC inhib | GRIN3A LBD mod | PREPL confirm
Cc1cccc(N2CCN(C(=S)Nc3ccc4nc(N5CCOCC5)cc(C)c4c3)CC2C)c1 (centres undefined) | 88* | 52 | 43* | -1 | 43 | -9 | 16
Clc1ccc(OCc2nn3c(C4CCCCC4)nnc3s2)cc1 | -1 | 4 | 46* | -4 | -8 | 1 | 33
CC1=CSC2=NC(=O)/C(=C\c3cccn3-c3ccccc3)C(=N)N12 | -7 | -7 | 0 | -6 | -11 | 3 | .
O=C(NNC(=O)c1ccncc1)Nc1ccc([N+](=O)[O-])cc1 | 24 | -6 | 3 | 12 | 4 | -23 | .
CN(C)c1ccc(C2C=C(c3ccc(Cl)cc3OC(F)F)Nc3ncnn32)cc1 (centres undefined) | . | 27 | 56* | 11 | 58 | -3 | 49*
O=C(O)c1cc(O)c2c(c1)[C@@H]([C@H]1c3cc(C(=O)O)cc(O)c3C(=O)c3c(O[C@@H]4O[C@H](CO)[C@@H](O)[C@H](O)[C@H]4O)cccc31)c1cccc(O[C@@H]3O[C@H](CO)[C@@H](O)[C@H](O)[C@H]3O)c1C2=O | . | . | 96* | 12 | 25 | -3 | 42
Cc1ccc(F)cc1NC(=O)COC(=O)C1CCN(c2ccc(C(F)(F)F)cn2)CC1 | . | 4 | -25 | -4 | -1 | -1 | .
O=C1C(Cl)=C(N2CCN(c3ccccc3[N+](=O)[O-])CC2)C(=O)c2ccccc21 | 31 | 0 | 58* | 14 | 28 | -11 | 44*
CN(C)CCCN1c2ccccc2Sc2ccc(Cl)cc21 | 9 | 22 | 45*! | -2 | 18 | 2 | 45*
O=C1OC(c2ccccc2)=C/C1=C/c1cccs1 | 4 | -21 | 10 | -2 | -14 | -24 | .
Cc1cc(SCC(=O)NCC(c2cccs2)N2CCOCC2)c(C)cc1Br (centres undefined) | . | 3 | 41 | -2 | -3 | 1 | .
O=c1c(O)cccc2cc(O)c(O)c(O)c12 | 46 | 5 | 63* | 8 | 32 | -5 | 37
CCC(C)c1ccc(S(=O)(=O)N2CCN(CC(O)COCC3CCCO3)CC2)cc1 (centres undefined) | . | . | . | . | . | 2 | .
COc1ccc2noc3c2c1C(=O)c1ccccc1-3 | . | -1 | 50* | 30 | ? | -364 | 35
N=C1/C(=C\c2ccc(OC(=O)c3ccccc3)cc2)C(=O)N=C2SC(N3CCOCC3)=NN12 | . | -7 | 61* | -10 | 16 | -9 | 42
C#CCOCCOCCOCCNc1nc(N2CCN(C(=O)CCCCCCCCCCNC(=O)Cn3cc(CCCCCN)nn3)CC2)nc(N2CCN(C(=O)CCCCCCCCCCNC(=O)[C@H]([C@@H](C)CC)n3cc(CCCCCN)nn3)CC2)n1 | . | . | 62* | 39 | -10 | 28* | 57*
CC[C@]12C(=O)N(C)C[C@H]([C@@H]3C(=O)N(C)C(=O)[C@@H]31)N2C(=O)c1ccc(C(C)(C)C)cc1 | . | . | . | . | . | 5 | .
N#C/C(=C(/O)c1ccccc1F)c1nc2cc(C(F)(F)F)ccc2s1 | 26 | . | -3 | -1 | 18 | 9 | .
O=C(COc1ccccc1)NNc1nc2c(F)cc(F)cc2s1 | 7 | 1 | 3 | -6 | -14 | 0 | .
N#Cc1ccc(CSc2nnc(-c3cccnc3)n2-c2ccccc2)cc1 | 36 | 34 | 46* | -1 | 3 | 0 | 41
N#Cc1cnc(SCCc2ccccc2)nc1N | 54 | 3 | 11 | 5 | -7 | -3 | .
OCCN1CCN(CCCN2c3ccccc3Sc3ccc(Cl)cc32)CC1 | 8 | 5 | 48* | 4 | 38 | -6 | 41
Fc1ccc(NC(=S)N/N=C/c2ccc(F)c(F)c2)cc1 | 25 | 11 | 9 | -4 | -6 | 1 | .
O=c1[nH]c(SCc2ccc(F)cc2Cl)nc2ccccc12 | -15 | 24 | -10 | 1 | -12 | -5 | .
Nc1cc(Cl)ccc1Oc1ccccc1 | 37 | 8 | 5 | -3 | -15 | 0 | .
Cc1cc(Oc2ccccc2)nc2ccc(O)cc12 | 32 | . | . | . | . | . | .
Cc1ccc(/C=C/C(=O)Nc2ccc(N(C)C)cc2)o1 | 13 | 47 | 48* | -1 | -2 | -22 | 42
CN1CCN(CCCNCc2cn(CCC#N)c3ccccc23)CC1 | . | -12 | 49* | -1 | -6 | 0 | 31
